Experimental data of several laboratories.
Compare with care: the assays were run in different laboratories.
PDK1: [Pyruvate dehydrogenase (acetyl-transferring)] kinase isozyme 1, mitochondrial (PDK1, Homo sapiens, UniProt Q15118)
AKT2: RAC-beta serine/threonine-protein kinase (AKT2, Homo sapiens, UniProt P31751)

SMILES | target | observed | action | technique | concentration | endpoint | value
Cc1ncsc1-c1ccc(CNC(=O)[C@@H]2C[C@@H](O)CN2C(=O)[C@@H](NC(=O)CCCCCCCCNC(=O)CN2CCN(C(=O)c3ccc(Nc4nc(C5CC5)cn5c(-c6cn[nH]c6)cnc45)c(F)c3)CC2)C(C)(C)C)cc1 | Mitogen-activated protein kinase kinase kinase 19 (MAP3K19, Homo sapiens, UniProt Q56UN5) | cell-free assay | – | competition with immobilised ligand | 1 µM | inhibition | > 65%
O=C(c1ccc(Oc2ccc3cc(Br)ccc3c2Cl)c([N+](=O)[O-])c1)C(Cl)Cl | PDK1 | enzyme activity | inhibitor | ATP luminescence | 10 µM | inhibition | 41.8%
Cc1cc([C@@H](C)Nc2ccccc2C(=O)O)c2nc(N3CCC(F)(F)CC3)c(C#N)c(=O)n2c1 | Casein kinase I isoform gamma-2 (CSNK1G2, Homo sapiens, UniProt P78368) | binding | – | competition with immobilised ligand | 1 µM | remaining binding | 100%
COc1cc(-c2cncc3c2CN(C)Cc2cc(N4CCNCC4)ccc2-3)cc(OC)c1OC | AKT2 | enzyme activity | inhibitor | – | 1 µM | remaining activity | 132%
C=CC(=O)N1CCC(COCC(=O)N2CCN(c3nc(-c4cnc(N)nc4C(F)F)nc(N4CCOC[C@@H]4C)n3)CC2)CC1 | AKT2 | binding | – | competition with immobilised ligand | 1 µM | remaining binding | 100%
O=C(c1ccccc1)c1ccc(Oc2ccc(C(=O)C(Cl)Cl)cc2[N+](=O)[O-])cc1 | PDK1 | enzyme activity | inhibitor | ATP luminescence | 10 µM | inhibition | 36.9%
CNc1ncc2c(/C=C/C(=O)N3CCC(OC)CC3)nn(Cc3cccc(C(F)(F)F)c3)c2n1 | Vascular endothelial growth factor receptor 1 (FLT1, Homo sapiens, UniProt P17948) | enzyme activity | inhibitor | radiometric | 1 µM | remaining activity | 95%
CC(=O)Nc1ccc(Oc2ccc(C(=O)C(Cl)Cl)cc2[N+](=O)[O-])cc1 | PDK1 | enzyme activity | inhibitor | ATP luminescence | 10 µM | inhibition | 22.7%
Cc1cc(NC(=O)c2cccc(NC(=O)/C=C/CN(C)C)c2)ccc1Nc1nccc(-c2cccnc2)n1 | Mast/stem cell growth factor receptor Kit (KIT, Homo sapiens, UniProt P10721) | binding | – | competition with immobilised ligand | 1 µM | remaining binding | 4.1%
